The list is not random: actives were taken first. Their share in the collection is about 2.1%.
DSG3 Ab inh = blocks pemphigus antibody binding to human desmoglein-3. DSG3-coupled beads, scFv-anti-DSG3-GFP binding, flow cytometry; stronger effect = lower value. P32926. 310,000 compounds, 0.48% hits. binding (percent of control), % at 10 µM;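 active = binding more than 3 SD below its plate's average and above zero; inconclusive = below that plate limit but binding exactly zero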
RanGTP-Imp inh = inhibitors of RanGTP-importin-beta interaction, primary screen, biochemical, FRET, CFP-Ran, YFP-importin-beta, homogeneous. 300,000 compounds, 1.1% hits. inhibition, % (test concentration not listed). cell-free CFP-Ran/YFP-importin-beta FRET ratio;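 active = more than half of the replicate wells show a fall in the fluorescence ratio signal beyond about 16%, limit read from the data, passing the limit was not always enough; inconclusive = exactly half of the replicate wells pass the set limit; inactive = fewer than half of replicates pass the limit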;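 note: 0% = DMSO wells and 100% = Ran loaded with GDP instead of GTP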
p-CIP stab down = lowers stability of the mouse p/CIP coactivator protein | Q05BA5 | F442A p/CIP-EGFP cells, EGFP fluorescence, 16 h | decrease of EGFP signal, % at 10 µM | 290,000 compounds, 0.01% hits | AID 1984;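 active = EGFP signal decrease of at least 30% at 10 µM or well 3 SD below plate mean, unless failing retest; inactive = the rest, including hits failing retest or dose response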
Runt-SMMHC FRET = inhibitors of human RUNX1 Runt domain binding to CBFb-SMMHC. AID 1434. 220,000 compounds, 0.74% hits. Q01196+Q13951. inhibition, % at 20 µM. Cerulean-Runt/Venus-CBFb-SMMHC FRET ratio 530/480, 1 h;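 active = mean inhibition across duplicate retests at 20 µM reaching about 50%, limit read from the data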;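 note: 0% = DMSO wells and 100% = wells with excess untagged CBFb-SMMHC; inhibitors lower the FRET ratio by blocking Runt binding to CBFb-SMMHC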
Hck Nef HTS = blocks Nef-activated human Hck kinase | Recombinant Hck-YEEI plus Nef, Z-Lyte FRET kinase assay | inhibition, % at 20 µM | 220,000 compounds, 0.68% hits | P08631;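 active = Hck-Nef kinase inhibition above about 50%, limit read from the data; inactive = inhibition below that limit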;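 note: 0% = DMSO with Hck plus Nef and 100% = Hck alone without Nef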
Runt-CBFb FRET = inhibitors of human RUNX1 Runt domain binding to CBFb. AID 1496. Cerulean-Runt/Venus-CBFb FRET ratio 530/480, 1 h. 220,000 compounds, 0.46% hits. Q01196+Q13951. inhibition, % at 20 µM;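 active = inhibition over about 50% at 20 µM in the single-dose screen, limit read from the data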;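 note: 0% = DMSO wells and 100% = excess unlabeled CBFb competitor control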
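Schedule: protein complex preformed 1 h, compound exposure 1 h, room temperature, dark; test system: Cerulean-labeled Runt domain protein; amount: 100 nM per protein; buffer or medium: Tris 50 mM pH 7.5, KCl, K2SO4, 0.01% BSA; read-out: loss of energy transfer signal; detection: FRET fluorescence; controls: 5 µM unlabeled CBFb as full-inhibition high control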
YIC FRET counter = counter-screen: alters YIC FRET probe signal; shares compounds with RanGTP-Imp inh; Purified YIC probe, intramolecular FRET ratio YFP/CFP; IC50, µM; 1,000 compounds, 40% hits; AID 435026;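 active = fitted half-maximal inhibitory concentration no more than tenfold above the top dose tested; inconclusive = flat fit with 30 to 70% activity, or poor fit; inactive = half-maximal concentration beyond tenfold above the top dose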
Numbers without * were called inactive; ? = inconclusive; nt = no result given.

SMILES	DSG3 Ab inh	RanGTP-Imp inh	p-CIP stab down	Runt-SMMHC FRET	Hck Nef HTS	Runt-CBFb FRET	YIC FRET counter
COc1ccc(C(=O)C(=O)c2ccc(OCCO)cc2)cc1	98	0	nt	nt	nt	nt	nt
COc1ccc(Br)cc1/C=C/C(=O)NC(=S)Nc1ccc(CN2CCOCC2)cc1	100	50*	8	nt	nt	nt	>50
COc1cccc(N2CCN(C(=O)c3cc4c(=O)n(Cc5ccccc5)ccc4nc3C)CC2)c1	109	16*	-12	nt	nt	nt	>50
O=C(Nc1nccs1)c1cccc(N2C(=O)C3C4C=CC(C4)C3C2=O)c1 (configuration not stated)	95	3	3	2	4	-3	nt
CCOC(=O)C1(CC2CCCCO2)CCN(C(=O)Nc2ccc3c(c2)OCO3)CC1 (configuration not stated)	99	22*	-14	4	5	1	>50
COc1ccc(NC(C)=O)cc1S(=O)(=O)NC1CCSc2ccccc21 (configuration not stated)	118	-3	-5	nt	nt	nt	nt
C[C@@H]1CCCCO[C@H](CN(C)Cc2ccc3c(c2)OCO3)[C@@H](C)CN([C@H](C)CO)C(=O)c2cc(NC(=O)CCCN(C)C)ccc2O1	nt	nt	nt	nt	nt	nt	>46
O=C(NNC(=O)c1ccccc1[N+](=O)[O-])c1csc(N2CCOCC2)n1	102	-5	nt	nt	nt	nt	nt
O=C(Nc1ccc(OC(F)(F)F)cc1)c1ccc2nc[nH]c2c1	97	20*	-11	nt	nt	nt	>50
CCN(CC)S(=O)(=O)c1cc(C(=O)Nc2ccccc2[N+](=O)[O-])ccc1Cl	120	25*	-10	0	-2	-2	>50
CCOC(=O)CC(=O)CSc1nc2c(cc1C#N)CCC2	96	16*	-1	15	1	34	24*
CCCn1c(SCC(=O)Nc2ccc(NC(C)=O)cc2)nc2c1c(=O)n(C)c(=O)n2C	111	17*	7	nt	nt	nt	>50
O=C(CSc1nnc(-c2ccc(F)cc2)o1)Nc1ccc(S(=O)(=O)N2CCCCCC2)cc1	104	4	-10	-1	9	-2	nt
COc1ccc(C(=O)NC(=S)Nc2ccc(CN3CCOCC3)cc2)cc1OC	102	?	2	2	18	2	nt
Cc1cc(C)c[n+](-c2nc3ccccc3nc2[N-]S(=O)(=O)c2ccc(Br)s2)c1	102	30*	-47	78*	-1	34	7.9*
Cc1sc2c(c1C)C(=O)NC(c1ccccc1F)N2 (configuration not stated)	107	24*	-6	8	-13	36	>50
CC(=O)Nc1ccc(C(=O)CSc2nnnn2C2CCCC2)cc1	94	3	-1	2	20	0	nt
Cc1ccc(S(=O)(=O)N(C)Cc2ccc(C(=O)N/N=C3\CC(=O)CC(C)(C)C3)cc2)cc1	94	19*	0	3	2	-4	>50
CCOC(=O)c1[nH]c(C)c(C(=O)N(C)Cc2ccccc2)c1C	98	25*	-13	1	0	6	>50
CC1=NN(c2ccc(C)cc2)C(=O)/C1=C\C=C\c1ccccc1	90	-2	1	3	3	-3	nt
COc1cccc(/C(O)=C2/C(=O)C(=O)N(CCN(C)C)C2c2ccccn2)c1 (configuration not stated)	97	?	-1	-2	0	-1	nt
Cn1c(N)c(C(=O)COC(=O)C2(c3ccc(F)cc3)CCCC2)c(=O)n(C)c1=O	103	22*	-12	-1	-6	-4	>50
CN1CCCN(Cc2cccc3ccccc23)CC1	112	22*	12	nt	nt	nt	>50
COCCCn1c(C(=O)NCCC2=CCCCC2)cc2c(=O)n3ccccc3nc21	83	2	-12	nt	nt	nt	nt
O=C(OCC(=O)N1CCN(C(=O)c2ccco2)CC1)c1cccc(S(=O)(=O)N2CCc3ccccc32)c1	103	4	-6	0	24	-2	nt
SMILES	DSG3 Ab inh	RanGTP-Imp inh	p-CIP stab down	Runt-SMMHC FRET	Hck Nef HTS	Runt-CBFb FRET	YIC FRET counter
Nc1nc2n(n1)C(c1cccc(Cl)c1)CC(c1ccc(F)cc1)N2 (configuration not stated)	108	-2	2	0	2	1	nt
Cc1c(C=O)cnn1CCC(=O)O	115	23*	nt	nt	-9	nt	>50
COc1ccc(Cl)cc1NS(=O)(=O)c1cccc(C(=O)NCCCN2CCOCC2)c1	97	nt	nt	nt	nt	nt	nt
Cc1nc2ccc(S(=O)(=O)Nc3cccc(-c4nc5cccnc5s4)c3)cc2s1	96	1	-20	1	-9	44	nt
CS(=O)(=O)N(CC(=O)N1CCC(C(N)=O)CC1)c1cc(C(F)(F)F)ccc1Cl	96	0	2	2	20	1	nt
COC(=O)C1=CN(Cc2cccs2)C=C(C(=O)OC)C1c1ccc(OC)cc1OC	101	40*	-28	91*	68*	105*	7*
Nc1ccccc1C(=O)NNc1c2ccccc2nc2ccccc12	97	33*	-6	7	23	3	>50
Cc1cccc(C)c1N1CCN(S(=O)(=O)c2ccc(F)cc2)CC1	nt	19*	-3	-1	3	0	>50
CC1(C)CC(NCCN2CCN(C3=CC(=C(C#N)C#N)CC(C)(C)C3)CC2)=CC(=C(C#N)C#N)C1	100	-2	-2	-27	20	-12	nt
Cn1c(SCc2ccccc2F)nnc1-c1ccccn1	100	20*	-7	-1	6	1	>50
N#C/C(=C\c1c(N2CCN(c3ccccc3)CC2)nc2ccccn2c1=O)C(N)=O	97	0	5	nt	nt	nt	nt
COC(=O)C1=CN(Cc2ccc(OC)c(OC)c2)C=C(C(=O)OC)C1c1cccc(O)c1	97	19*	-1	nt	nt	nt	17*
COc1ccc(OC)c(NC(=O)NNC(=O)COc2ccc(F)cc2F)c1	104	-1	-5	nt	nt	nt	nt
CC(C)(C)Nc1nc(SCC(=O)Nc2ccccc2)nc(N2CCOCC2)n1	104	21*	-9	3	20	-3	>50
CCc1ccccc1NC(=O)CN1CCN(CC(=O)NCc2ccc(Cl)cc2)CC1	105	nt	nt	nt	nt	nt	nt
CCN1CCc2c(sc(NC(=O)C3CCCCC3)c2C(=O)OC)C1	109	42*	-4	nt	nt	nt	>50
CCOC(=O)c1cnc2ccc(C(=O)OC)cc2c1Nc1ccc(C(=O)O)cc1	103	1	2	2	20	0	nt
O=[N+]([O-])c1cccc(NC(=S)N2CCN(c3ccccn3)CC2)c1	105	nt	-2	nt	nt	nt	nt
CC(=O)/C(N)=N/Nc1cccc(Cl)c1	109	?	-8	0	0	0	nt
CCOC(=O)CSc1nnc(CSc2nc3sc4c(c3c(=O)[nH]2)CCCC4)n1-c1ccccc1	93	32*	-2	-13	1	-10	>50
CCN1CCN(C(=O)c2cc3c(=O)n4ccccc4nc3n2Cc2ccccc2)CC1	nt	nt	-13	13	nt	5	nt
Cc1nn(-c2ccccc2)c2sc(C(=O)NC3CCCCC3)cc12	88	28*	6	-2	-1	2	>50
O=C1NC(=Nc2ccccc2)S/C1=C\C=C\c1ccco1	109	-3	-6	-17	7	7	nt

Screens (PubChem)
